pIC50: −log10 of the molar value. Like-named read-outs stand apart in the source and are kept apart here.
Columns and labels:
CRBN = CRBN (Homo sapiens, UniProt Q96SW2); assay: Cellular CRBN engagement assay; assay type: cell-based; conditions: restoration of BRD4BD2-GFP signal, Figure 2B
wildtype EGFR = wildtype EGFR (Homo sapiens, UniProt P00533); assay: Western blot of total EGFR protein in wildtype EGFR Ba/F3 cells; assay type: cell-based, murine; conditions: increasing concentrations, 6, 24 and 48 hours
How it was run: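 Wildtype EGFR Ba/F3 cells exposed to rising test-compound concentrations for 6, 24 and 48 h, then lysed and immunoblotted for total EGFR with tubulin as loading control. Band densitometry was normalised to tubulin and expressed as percent EGFR remaining relative to DMSO control. The same treatment was run in parallel on L858R/T790M Ba/F3 cells.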

EGFR L858R/T790M = EGFR L858R/T790M (Homo sapiens, UniProt P00533, L858R/T790M); assay: HTRF kinase assay of purified EGFR L858R/T790M; assay type: biochemical; conditions: for pIC50: read-out: IC50 against EGFR L858R/T790M, HTRF assay, purified enzyme
L858R/T790M EGFR = L858R/T790M EGFR (Homo sapiens, UniProt P00533, L858R/T790M); assay: Western blot of total EGFR protein in L858R/T790M Ba/F3 cells; assay type: cell-based, murine; conditions: L858R/T790M Ba/F3, 24 hours, 0.1 μM DDC-01-163; 10 μM pomalidomide, 1 μM JBJ-07-149 or increasing MLN4924
[1] = test system: L858R/T790M/L718Q EGFR Ba/F3 cells; assay: Ba/F3 cell proliferation assay, L858R/T790M/L718Q EGFR; assay type: cell-based, murine
[2] = test system: L858R/T790M/C797S EGFR Ba/F3 cells; assay: Ba/F3 cell proliferation assay, L858R/T790M/C797S EGFR; assay type: cell-based, murine

Sequence of CRBN (Q96SW2 whole entry, species assumed): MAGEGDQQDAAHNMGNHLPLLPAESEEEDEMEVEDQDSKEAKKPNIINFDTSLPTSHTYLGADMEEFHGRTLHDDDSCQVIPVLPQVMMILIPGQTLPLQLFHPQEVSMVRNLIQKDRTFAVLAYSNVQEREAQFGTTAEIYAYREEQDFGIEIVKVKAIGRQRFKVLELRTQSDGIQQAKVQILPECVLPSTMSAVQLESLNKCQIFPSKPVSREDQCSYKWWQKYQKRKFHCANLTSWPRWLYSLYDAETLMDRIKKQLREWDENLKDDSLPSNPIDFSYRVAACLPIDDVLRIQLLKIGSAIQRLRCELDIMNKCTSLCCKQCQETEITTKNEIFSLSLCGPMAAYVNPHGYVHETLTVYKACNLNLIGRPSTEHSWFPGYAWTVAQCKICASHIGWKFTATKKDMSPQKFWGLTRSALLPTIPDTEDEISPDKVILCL

SMILES	effect on EGFR protein levels in wildtype Ba/F3 cells (wildtype EGFR)	pIC50 (EGFR L858R/T790M)	effect on EGFR degradation by DDC-01-163 (competition / rescue) (L858R/T790M EGFR)	also measured
Nc1cccc2c1C(=O)N(C1CCC(=O)NC1=O)C2=O (stereo not drawn) [pomalidomide]	–	–	prevented EGFR degradation	–
O=C(Nc1nccs1)C(c1ccccc1)N1Cc2ccc(-c3ccc(N4CCNCC4)nc3)cc2C1=O (stereo not drawn) [JBJ-07-149]	–	8.96	prevented EGFR degradation	sensitivity of LT/L718Q EGFR Ba/F3 cells in cell proliferation assay ([1]; L858R/T790M/L718Q EGFR Ba/F3 cells): resistant; sensitivity of LT/C797S EGFR Ba/F3 cells in cell proliferation assay ([2]; L858R/T790M/C797S EGFR Ba/F3 cells): resistant
C=CC(=O)Nc1cc(Nc2nccc(-c3cn(C)c4ccccc34)n2)c(OC)cc1N(C)CCN(C)C [osimertinib, reference compound]	–	–	–	sensitivity of LT/L718Q EGFR Ba/F3 cells in cell proliferation assay [1]: resistant; sensitivity of LT/C797S EGFR Ba/F3 cells in cell proliferation assay [2]: resistant

Now from value to compound, other results behind:

effect on EGFR protein levels in wildtype Ba/F3 cells (wildtype EGFR)	pIC50 (EGFR L858R/T790M)	effect on EGFR degradation by DDC-01-163 (competition / rescue) (L858R/T790M EGFR)	SMILES	also measured
did not affect protein levels	6.41	–	O=C1CCC(N2C(=O)c3cccc(NCCOCCOCCOCCN4CCN(c5ccc(-c6ccc7c(c6)C(=O)N(C(C(=O)Nc6nccs6)c6cc(F)ccc6F)C7)cc5)CC4)c3C2=O)C(=O)N1 (stereo not drawn) [JBJ-07-200]	cellular CRBN engagement (CRBN): more potent CRBN engagement than JBJ-07-038; reduction of biochemical activity compared to DDC-01-163 (EGFR L858R/T790M; ratio of IC50 values): 9 fold; reduction of biochemical activity compared to JBJ-07-038 (EGFR L858R/T790M; ratio of IC50 values): 21 fold
did not affect protein levels	7.72	–	O=C1CCC(N2C(=O)c3cccc(NCCOCCOCCOCCN4CCN(c5ccc(-c6ccc7c(c6)C(=O)N(C(C(=O)Nc6nccs6)c6cc(F)ccc6O)C7)cc5)CC4)c3C2=O)C(=O)N1 (stereo not drawn) [JBJ-07-038]	–
–	–	rescue EGFR degradation	NS(=O)(=O)OC[C@@H]1C[C@@H](n2ccc3c(N[C@H]4CCc5ccccc54)ncnc32)C[C@@H]1O [MLN4924]	–

Source: publication PMC7686272 (Angewandte Chemie (International ed. in English), 2020)
